Consider six molecules from ChEMBL document CHEMBL1125206, “Modification of the enkephalin "message" with an artificial polycationic C-terminus” (J Med Chem, 1991).

For experiment [1], the species on record is Cavia porcellus. As to the kind of experiment: The compound was tested for inhibition of electrically evoked contractions in guinea pig ileum with bestatin at 10e-6 M conc. It counts as functional. The essentials:
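Guinea pig ileum, electrically stimulated. Compound at 10⁻⁶ M final concentration, scored as inhibition of evoked contractions. Tissues were qualified with a morphine response at 10⁻⁷ M. Values are the average of two or three experiments. Compounds tested as HCl salts.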

For experiment [2], the species on record is Cavia porcellus. As to the kind of experiment: Inhibition of electrically evoked contractions in guinea pig ileum at 10e-6 M with cocktail comprised of 10 uM thiophan, and 10 mM L-leucylleucine. It counts as functional. The essentials: (§1)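 Isolated guinea pig ileum, electrically stimulated; inhibition of evoked contractions by compound (HCl salt) at 10⁻⁶ M final. Only tissues responding to 10⁻⁷ M morphine reference were used. Values are the average of two or three experiments.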

Experiment [3] is filed under the species Cavia porcellus. As to the kind of experiment: Inhibition of electrically evoked contractions in guinea pig ileum at 10e-6 M conc. with cocktail comprised of 10 uM bestatin, 10 uM captopril, 0.3 uM thiophan, and 10 mM L-leucylleucine. The class given is functional. The essentials:
as §1

Experiment [4] has as its target Kappa-type opioid receptor (Cavia porcellus, UniProt P41144). As to the kind of experiment: The compound was tested for binding activity towards opioid receptor kappa in guinea pig brain membranes. It counts as cell membranes. The essentials: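 Guinea pig brain membranes (male Hartley) in competitive radioligand displacement at 25 °C with 100 mM NaCl. κ sites were labelled with 1 nM (-)-[³H]EKC (final), with 500 nM DADLE and 20 nM sufentanil masking other sites. Compounds were tested as HCl salts. Values are single experiments in duplicate or mean ± SEM of three experiments in duplicate.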

The target in experiment [5] is Mu-type opioid receptor (Cavia porcellus, UniProt P97266). As to the kind of experiment: The compound was tested for binding activity towards opioid receptor mu in guinea pig brain membranes. The class given is cell membranes. The essentials:
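Competitive radioligand binding used male Hartley guinea pig brain membranes at 25 °C in 100 mM NaCl, with 0.5 nM [³H]naloxone (final) for μ sites. Compounds were tested as HCl salts. Data come from single duplicate experiments or are mean ± SEM of three experiments run in duplicate.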

The species entered for experiment [6] is Cavia porcellus. As to the kind of experiment: The compound was tested for inhibition of electrically evoked contractions in guinea pig ileum with bestatin at 10e-6 M. It counts as functional. In short, it runs like this:
as §1

Each structure is given as a SMILES string. Starred links: 1 amine or outer side, 2 acyl side, 3 side chain; linkers in the order of their positions; H or OH if unused. Residues, ends and D or L forms follow the SMILES beside them. Ethylenediamine = C(CN[*:2])N[*:1]; GABA = NCCCC(=O)O

Sequence of Mu-type opioid receptor (P97266 whole entry): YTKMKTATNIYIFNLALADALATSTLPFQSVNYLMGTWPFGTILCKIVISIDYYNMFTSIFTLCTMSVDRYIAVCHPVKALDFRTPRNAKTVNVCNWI
Sequence of Kappa-type opioid receptor (P41144 whole entry): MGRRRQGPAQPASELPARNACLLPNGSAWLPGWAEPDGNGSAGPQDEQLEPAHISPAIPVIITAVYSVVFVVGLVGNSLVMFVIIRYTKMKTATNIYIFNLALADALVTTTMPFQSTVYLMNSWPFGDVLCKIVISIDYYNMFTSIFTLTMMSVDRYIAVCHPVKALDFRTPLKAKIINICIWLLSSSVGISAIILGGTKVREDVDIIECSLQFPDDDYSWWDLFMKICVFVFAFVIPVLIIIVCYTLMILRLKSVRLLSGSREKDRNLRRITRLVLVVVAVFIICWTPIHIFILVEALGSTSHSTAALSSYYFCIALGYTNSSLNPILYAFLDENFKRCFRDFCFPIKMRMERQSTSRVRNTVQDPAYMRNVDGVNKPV

Usually inhibition stands for the percentage by which the read-out fell short of the control. As a reminder, the Inhibition is the percentage by which the read-out fell short of the control. A lower Inhibition goes with a response near the control. In the case of `NCCCC(=O)NCCN(CCNC(=O)CCCN)C(=O)CCCN`, in experiment [1], the inhibition at 1 µM was 0%. Moreover, in experiment [2], the Inhibition was 0%.

One may read the Ki as a measure of affinity in units of concentration, obtained from inhibition or displacement. Higher therefore signals a looser hold on the target. With `NCCCC(=O)NCCNC(=O)[C@H](Cc1ccccc1)NC(=O)CNC(=O)CNC(=O)[C@@H](N)Cc1ccc(O)cc1` (H-YGGF-{Ethylenediamine-GABA}), in experiment [3], the Inhibition amounted to 28.5%. Moreover, the inhibition at 1 µM in experiment [1] is 29.5%. Besides, the Ki is 36.7 µM in experiment [4] and 16.5 µM in experiment [5].

Take `NCCCC(=O)NCCCN(CCCNC(=O)[C@H](Cc1ccccc1)NC(=O)CNC(=O)CNC(=O)[C@@H](N)Cc1ccc(O)cc1)C(=O)CCCN` (HELM PEPTIDE1{Y.G.G.F.[NCCCC(=O)NCCCN(CCCN[*:1])C(=O)CCCN]}$$$$V2.0): the inhibition at 1 µM in experiment [6] came to 13%. Moreover, the Inhibition in experiment [2] turned out to be 12.5%. Moreover, the Ki is 5.51 µM in experiment [4] and 7.3 µM in experiment [5].

In turn, `NCCCC(=O)NCCN(CCN(CCNC(=O)[C@H](Cc1ccccc1)NC(=O)CNC(=O)CNC(=O)[C@@H](N)Cc1ccc(O)cc1)C(=O)CCCN)C(=O)CCCN` (HELM PEPTIDE1{Y.G.G.F.[NCCCC(=O)NCCN(CCN(CCN[*:1])C(=O)CCCN)C(=O)CCCN]}$$$$V2.0) gave an Inhibition in experiment [2] of 9%. Further, the Ki in experiment [4] was determined as 3.73 µM; in experiment [5], 6.76 µM.

`NCCCC(=O)NCCN(CCNC(=O)[C@H](Cc1ccccc1)NC(=O)CNC(=O)CNC(=O)[C@@H](N)Cc1ccc(O)cc1)C(=O)CCCN` (HELM PEPTIDE1{Y.G.G.F.[NCCCC(=O)NCCN(CCN[*:1])C(=O)CCCN]}$$$$V2.0) yielded an Inhibition in experiment [3] of 17.5%. Besides, in experiment [1], the inhibition at 1 µM is 13.5%. For the same molecule, the values for the Ki in experiment [4] and in experiment [5] were 8.75 µM and 14.4 µM, respectively.

With `CC[C@H](C)[C@H](NC(=O)[C@H](CCCNC(=N)N)NC(=O)[C@H](CCCNC(=N)N)NC(=O)[C@H](CC(C)C)NC(=O)[C@H](Cc1ccccc1)NC(=O)CNC(=O)CNC(=O)[C@@H](N)Cc1ccc(O)cc1)C(=O)N[C@@H](CCCNC(=N)N)C(=O)N1CCC[C@H]1C(=O)N[C@@H](CCCCN)C(=O)N[C@@H](CC(C)C)C(=O)N[C@@H](CCCCN)C(=O)O` [ANALOG OF DYNORPHIN A], the inhibitory constant (Ki) in experiment [4] was found to be 0.0036 µM; in experiment [5] it was 0.05 µM.
